According to ChEMBL document CHEMBL5346942, “Identification and analysis of small molecule inhibitors of FosB from Staphylococcus aureus” (RSC Med Chem, 2023):
In brackets after ≈: the same amount, converted by molar mass.

How the values were obtained:
HEK293 = assay: Cytotoxicity against HEK293 cells assessed as reduction in cell viability at 64 ug/ml incubated for 24 hrs by resazurin dye based fluorescence analysis; assay type: toxicity; settings: human, hek293, 24 h, dose 64 µg/ml
Summary of the method: (§1)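 HEK-293 or HepG2 cells grown in DMEM with 10% FBS and 1% penicillin/streptomycin at 37 °C, 5% CO2. Positive control was 1% Triton X-100. Viability read by resazurin (2 mM stock) added for 24 h, measuring resorufin fluorescence.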

HepG2 = assay: Cytotoxicity against human HepG2 cells assessed as reduction in cell viability at 64 ug/ml incubated for 24 hrs by resazurin dye based fluorescence analysis; assay type: toxicity; settings: hepg2, 24 h, dose 64 µg/ml; summary of the method: as §1
Staphylococcus aureus [1] = assay: Antibacterial activity against Staphylococcus aureus JE2 harboring […] assessed as fosfomycin MIC at 128 ug/ml incubated overnight by double dilution method; assay type: functional; settings: dose 128 µg/ml
Summary of the method: (§2)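 S. aureus JE2 grown overnight at 37 °C on Mueller–Hinton agar; colonies suspended in MH broth to OD600 ~0.5, diluted 1:1000 and added to serial twofold dilutions of compound (water stocks 10 mg/mL). Incubated overnight at 37 °C; MIC read visually as the well with no growth. Sterile and growth control wells included. For combinations, fosfomycin diluted along one plate axis and inhibitor along the other, before the inoculum was added.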

[2] = biological target: T1, Metallothiol transferase FosB (Staphylococcus aureus, UniProt Q5HDM4); assay: Inhibition of Staphylococcus aureus FosB using L-cysteine as substrate assessed as inhibition constant for initial binding event by absorbance based DTNB assay
Staphylococcus aureus [3] = assay: Antibacterial activity against Staphylococcus aureus JE2 harboring […] assessed as reduction in bacterial growth incubated overnight by double dilution method; assay type: functional; summary of the method: as §2
Staphylococcus aureus [4] = assay: Antibacterial activity against Staphylococcus aureus JE2 harboring […] assessed as reduction in bacterial growth incubated overnight in presence of fosfomycin by double dilution method; assay type: functional; summary of the method: as §2
[5] = biological target: T1, Metallothiol transferase FosB; assay: Competitive inhibition of Staphylococcus aureus FosB using L-cysteine as substrate assessed as inhibition constant for initial binding event by absorbance based DTNB assay
Staphylococcus aureus [6] = assay: Antibacterial activity against Staphylococcus aureus lacking FosB; assay type: functional
Staphylococcus aureus [7] = assay: Antibacterial activity against Staphylococcus aureus harboring FosB; assay type: functional; summary of the method: as §2
[8] = biological target: T1, Metallothiol transferase FosB; assay: Parabolic competitive inhibition of Staphylococcus aureus FosB using L-cysteine as substrate assessed as inhibition constant for second binding event by absorbance based DTNB assay
Summary of the method: (§3)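 FosB from S. aureus, steady-state Michaelis–Menten kinetics with L-cysteine as the thiol co-substrate (instead of BSH) and varied fosfomycin. Rates read by absorbance-based DTNB assay at several fixed inhibitor concentrations. Initial velocities globally fit to a parabolic competitive model (two inhibitor molecules bind). Ki1 is the first binding event, Ki2 the second.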

[9] = biological target: T1, Metallothiol transferase FosB; assay: Parabolic competitive inhibition of Staphylococcus aureus FosB using L-cysteine as substrate assessed as inhibition constant for initial binding event by absorbance based DTNB assay; summary of the method: as §3

T1 sequence (Q5HDM4 whole entry): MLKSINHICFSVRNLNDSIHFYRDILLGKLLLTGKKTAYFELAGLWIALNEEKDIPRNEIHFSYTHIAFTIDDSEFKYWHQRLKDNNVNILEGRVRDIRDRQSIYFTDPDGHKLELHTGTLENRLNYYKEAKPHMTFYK

Q: Which Activity (HEK293) does the source give for `O=C(O)CCP(=O)(O)O` here?
A: The Activity was “Non-Toxic”.

Q: What about the Activity (HepG2) of the same compound?
A: Its Activity is “Non-Toxic”.

Q: `O=P(O)(O)CCP(=O)(O)O` was tested. Which Activity (HEK293) did it give?
A: Its Activity is “Non-Toxic”.

Q: And the Activity (HepG2)?
A: The Activity was “Non-Toxic”.

Q: Which results are given for `CC(C)[C@H](O)P(=O)(O)O`?
A: Activity (HEK293): Non-Toxic; MIC (Staphylococcus aureus [1]): 8 µg/mL; Activity (HepG2): Non-Toxic; Ki [2]: 3580 µM; MIC (Staphylococcus aureus [3]): > 128 µg/mL; MIC (Staphylococcus aureus [4]): > 128 µg/mL

Q: How did the Activity (HEK293) turn out when `C[C@H](CO)P(=O)(O)O` was run?
A: The Activity was “Non-Toxic”.

Q: And the MIC (Staphylococcus aureus [1])?
A: Its MIC is 8 µg/mL.

Q: What about the Activity (HepG2) of the same compound?
A: Its Activity is “Non-Toxic”.

Q: What about the Ki [2] of the same compound?
A: The Ki was 5290 µM.

Q: And the MIC (Staphylococcus aureus [3])?
A: Its MIC is > 128 µg/mL.

Q: And the MIC (Staphylococcus aureus [4])?
A: Its MIC is > 128 µg/mL.

Q: With `CC[C@@H](O)P(=O)(O)O` as the compound, how does the Activity (HEK293) read?
A: The Activity was “Non-Toxic”.

Q: And the MIC (Staphylococcus aureus [1])?
A: Its MIC is 8 µg/mL.

Q: And the Activity (HepG2)?
A: The Activity was “Non-Toxic”.

Q: And the Ki [2]?
A: The Ki was 1570 µM.

Q: And the MIC (Staphylococcus aureus [4])?
A: The MIC was > 128 µg/mL.

Q: With `C[C@@H](C(=O)O)P(=O)(O)O` as the compound, how does the Activity (HEK293) read?
A: Its Activity is “Non-Toxic”.

Q: And the MIC (Staphylococcus aureus [1])?
A: Its MIC is 8 µg/mL.

Q: What about the Activity (HepG2) of the same compound?
A: The Activity was “Non-Toxic”.

Q: And the Ki [5]?
A: The Ki was 430 µM.

Q: And the MIC (Staphylococcus aureus [3])?
A: The MIC was > 128 µg/mL.

Q: What about the MIC (Staphylococcus aureus [4]) of the same compound?
A: The MIC was > 128 µg/mL.

Q: With `C[C@@H]1O[C@@H]1P(=O)(O)O` [FOSFOMYCIN] as the compound, how does the Activity (HEK293) read?
A: The Activity was “Non-Toxic”.

Q: And the Activity (HepG2)?
A: Its Activity is “Non-Toxic”.

Q: And the MIC (Staphylococcus aureus [6])?
A: Its MIC is 0.5 µg/mL (≈ 3.62 µM).

Q: And the MIC (Staphylococcus aureus [7])?
A: Its MIC is 64 µg/mL (≈ 464 µM).

Q: And the MIC (Staphylococcus aureus [3])?
A: The MIC was > 128 µg/mL.

Q: What does the source list for `O=C(O)CP(=O)(O)O` [FOSFONET]?
A: Ki [8]: 210 µM; Activity (HEK293): Non-Toxic; MIC (Staphylococcus aureus [1]): 8 µg/mL; Activity (HepG2): Non-Toxic; MIC (Staphylococcus aureus [3]): > 128 µg/mL; Ki [9]: 900 µM; MIC (Staphylococcus aureus [4]): > 128 µg/mL

Q: Which Activity (HEK293) does the source give for `CC(C(=O)O)C(=O)O` [METHYLMALONIC ACID] here?
A: The Activity was “Non-Toxic”.

Q: What about the Activity (HepG2) of the same compound?
A: The Activity was “Non-Toxic”.
